Assay [1] deals with Alpha-galactosidase (Coffea arabica) (UniProt Q42656). The assay can be described thus: Inhibition of alpha-galactosidase from coffee beans at 1 mM at pH 6. A digest of the protocol: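 Glycosidase panel of commercial enzymes assayed at each enzyme's optimal pH with compound at 1 mM; percentage inhibition of enzyme activity calculated.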
In assay [2] the test system is MCF7. The assay is described as follows: Decrease in hTERT mRNA level in human MCF7 cells at 50 uM after 12 hrs by TLDA. The format is functional, cell-based. An outline of the steps: (§1)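 SKBR3 and MCF7 cells seeded at 2 × 10⁵ per well, treated 12 h with 50 µM compound (DMSO stock); total RNA extracted, cDNA made with random hexamers, gene expression profiled by TaqMan low-density arrays (qPCR, duplicate per gene). Normalised to RPLP0; fold change versus DMSO vehicle-treated cells, calculated as 2^-ΔΔCT.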

Assay [3] can be described thus: Cytotoxicity in human multiple myeloma cells assessed as early apoptotic cells at 100 uM after 24 hrs by annexin V/propidium iodide staining based flow cytometry (reference value: 0.1%). In kind it is functional, Multiple myeloma cell. A general note: A flow cytometer gives signals particle by particle.
Assay [4] in a line: Cytotoxicity in human B-CLL assessed as early apoptotic cells at 100 uM after 24 hrs by annexin V/propidium iodide staining based flow cytometry (reference value: 3.6 to 20.2%). The format is functional.
Assay [5] in a line: Cytotoxicity in human B-CLL assessed as viable cells at 100 uM after 24 hrs by annexin V/propidium iodide staining based flow cytometry (reference value: 65.8 to 78%). In kind it is functional. Particulars: read-out: Activity.
The test system of assay [6] is SK-BR-3. The assay is described as follows: Cell cycle arrest in human SKBR3 cells by accumulation of cells at S phase at 50 uM after 48 hrs by propidium iodide-staining based flow cytometry (reference value: 30%). The format is functional.
Assay [7] deals with MCF7. The assay can be described thus: Decrease in ID1 mRNA level in human MCF7 cells at 50 uM after 12 hrs by TLDA. In kind it is functional, cell-based. A digest of the protocol: (§2)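 SKBR3 or MCF7 cells, 2×10⁵/well, treated with 50 µM for 12 h. Total RNA was column-purified and reverse-transcribed with random hexamers, then assayed on TaqMan low-density arrays. Expression was normalised to RPLP0, with fold change versus DMSO-vehicle cells calculated as 2^-ΔΔCT. Q-PCR run in duplicate per gene.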

Assay [8] can be described thus: Cytotoxicity in human multiple myeloma cells assessed as pre-necrotic cells at 200 uM after 24 hrs by annexin V/propidium iodide staining based flow cytometry (reference value: 42.1%). In kind it is functional, Multiple myeloma cell.
Assay [9] in a line: Cytotoxicity in human multiple myeloma cells assessed as late apoptotic/necrotic cells at 200 uM after 24 hrs by annexin V/propidium iodide staining based flow cytometry (reference value: 9.1%). In kind it is functional, Multiple myeloma cell.
The test system of the next assay is A549. The assay can be described thus: Cytotoxicity against human A549 cells after 72 hrs by colorimetric assay in presence of antioxidant N-acetyl-cysteine. The format is functional, cell-based.
The nature of assay [10]: Cytotoxicity in human B-CLL assessed as late apoptotic/necrotic cells at 50 uM after 24 hrs by annexin V/propidium iodide staining based flow cytometry (reference value: 10 to 14.7%). The format is functional.
Assay [11] relates to SK-BR-3. The assay is described as follows: Decrease in hTERT mRNA level in human SKBR3 cells at 50 uM after 12 hrs by TLDA. In kind it is functional, cell-based. A digest of the protocol:
as §1

The test system of assay [12] is MCF7. The assay is described as follows: Decrease in CDC25 mRNA level in human MCF7 cells at 50 uM after 12 hrs by TLDA. The format is functional, cell-based. A digest of the protocol:
as §2

The test system of assay [13] is SK-BR-3. The assay is described as follows: Decrease in CDC25 mRNA level in human SKBR3 cells at 50 uM after 12 hrs by TLDA. The format is functional, cell-based. An outline of the steps: as §2
Assay [14] concerns SK-BR-3. The assay is described as follows: Cell cycle arrest in human SKBR3 cells by accumulation of cells at S phase at 200 uM after 48 hrs by propidium iodide-staining based flow cytometry (reference value: 30%). In kind it is functional.
For the next assay, the system named is Jurkat. The assay is described as follows: Cytotoxicity against human Jurkat cells after 72 hrs by colorimetric assay. The format is functional, cell-based. As to conditions: Homo sapiens, Jurkat, 72 h; read-out: IC50.

The source made the active and inactive calls. The calls are words filed in the database; no cut-off is given here.

A word on the inhibition: it is the drop in the measured response relative to a control, in per cent. Read a low inhibition as little suppression. What is called IC50 is the concentration at which inhibition is half-maximal.

Sequence of Alpha-galactosidase (Coffea arabica) (Q42656 16-378 limits assumed): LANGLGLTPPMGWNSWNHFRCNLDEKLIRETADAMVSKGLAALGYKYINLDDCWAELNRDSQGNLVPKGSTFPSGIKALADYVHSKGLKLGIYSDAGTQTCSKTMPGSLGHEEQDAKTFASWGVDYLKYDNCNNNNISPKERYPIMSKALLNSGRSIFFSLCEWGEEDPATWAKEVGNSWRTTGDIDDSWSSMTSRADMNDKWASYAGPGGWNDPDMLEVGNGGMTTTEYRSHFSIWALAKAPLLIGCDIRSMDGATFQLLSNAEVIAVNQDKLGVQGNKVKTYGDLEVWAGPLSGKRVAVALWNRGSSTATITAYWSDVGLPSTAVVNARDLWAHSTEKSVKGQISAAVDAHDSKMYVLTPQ

Molecule `OC[C@H](NC[C@H]1NC[C@H](O)[C@@H]1O)c1ccc(-c2ccc(C(F)(F)F)cc2)cc1` came in with an inhibition in [1] of less than 10%. Besides, the outcome with MCF7 [2], in the assay with MCF7 [7], in the assay on A549, in the assay on SK-BR-3 [11], in the assay with MCF7 [12] and with SK-BR-3 [13] was Active. In addition, the Activity in assay [3] came to 2.6%; in assay [4], 2.7%; in the assay with SK-BR-3 [6] it was 30%; in assay [8] it was 21.3%; in assay [9] it was 75.4%; in [10] it was 10.1%. In addition, the Activity in the assay with SK-BR-3 [14] stood at 16%. Besides, the viability at 100 µM in [5] was found to be 5.1%. In the assay with Jurkat, the IC50 amounted to 75 µM.

Source of the values: ChEMBL document CHEMBL1157882, “Novel 2-[(benzylamino)methyl]pyrrolidine-3,4-diol derivatives as alpha-mannosidase inhibitors and with antitumor activities against hematological and solid malignancies” (Bioorg Med Chem, 2010).
